In ChEMBL document CHEMBL5532737, “Lead Identification of Novel Naphthyridine Derivatives as Potent SOS1 Inhibitors” (ACS Med Chem Lett, 2024):
Values belong to the molecule of their own block, whether it stands above or below them. Calls of active or inactive are those of the source. No cut-off for these calls is given here.

How the values were obtained:
SOS1-KRAS = SOS1-KRAS (Homo sapiens, UniProt Q07889); experiment: Inhibition of SOS1/KRAS G12C mutant (unknown origin) protein-protein interaction incubated for 2 hrs by HTRF analysis; assay type: protein-complex assay
Chain of SOS1-KRAS (Q07889 whole entry, looked up, stated change not applied): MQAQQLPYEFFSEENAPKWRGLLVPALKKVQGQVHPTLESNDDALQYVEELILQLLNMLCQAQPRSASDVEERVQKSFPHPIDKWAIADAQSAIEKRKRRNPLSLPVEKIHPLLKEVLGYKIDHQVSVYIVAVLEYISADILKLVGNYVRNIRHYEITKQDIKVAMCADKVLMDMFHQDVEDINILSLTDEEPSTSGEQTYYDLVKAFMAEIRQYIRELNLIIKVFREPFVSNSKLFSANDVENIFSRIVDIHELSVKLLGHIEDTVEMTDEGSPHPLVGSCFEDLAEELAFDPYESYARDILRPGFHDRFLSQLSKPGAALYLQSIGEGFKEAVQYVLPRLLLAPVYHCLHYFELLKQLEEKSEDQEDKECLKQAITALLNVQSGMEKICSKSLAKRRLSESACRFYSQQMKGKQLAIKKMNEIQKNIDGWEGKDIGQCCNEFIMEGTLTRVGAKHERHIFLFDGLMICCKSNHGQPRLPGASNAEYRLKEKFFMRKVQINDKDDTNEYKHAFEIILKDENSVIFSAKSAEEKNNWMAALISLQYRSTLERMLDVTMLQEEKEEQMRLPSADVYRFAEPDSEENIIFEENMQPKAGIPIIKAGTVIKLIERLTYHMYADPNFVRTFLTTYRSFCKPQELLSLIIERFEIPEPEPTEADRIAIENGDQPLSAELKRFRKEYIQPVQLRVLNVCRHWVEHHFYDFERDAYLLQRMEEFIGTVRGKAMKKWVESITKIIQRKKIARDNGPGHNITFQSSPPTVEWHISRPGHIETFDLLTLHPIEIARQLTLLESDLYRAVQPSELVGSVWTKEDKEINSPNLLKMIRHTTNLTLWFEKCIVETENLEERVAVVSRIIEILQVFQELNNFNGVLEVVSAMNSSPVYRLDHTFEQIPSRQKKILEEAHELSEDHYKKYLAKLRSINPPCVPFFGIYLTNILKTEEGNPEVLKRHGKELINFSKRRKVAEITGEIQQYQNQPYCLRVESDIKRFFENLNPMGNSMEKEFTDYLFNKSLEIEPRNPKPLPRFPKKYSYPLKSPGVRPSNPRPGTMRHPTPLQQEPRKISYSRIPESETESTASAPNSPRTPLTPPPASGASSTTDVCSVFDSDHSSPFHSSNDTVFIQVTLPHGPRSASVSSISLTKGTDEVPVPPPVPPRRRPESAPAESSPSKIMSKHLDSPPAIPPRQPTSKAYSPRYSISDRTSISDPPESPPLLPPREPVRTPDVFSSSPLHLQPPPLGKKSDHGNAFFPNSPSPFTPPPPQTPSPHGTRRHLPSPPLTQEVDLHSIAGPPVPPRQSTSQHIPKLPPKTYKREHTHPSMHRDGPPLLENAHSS

[1] = Inhibition of ERK phosphorylation in human PC-9 cells incubated for 1 hr by HTRF analysis; assay type: cell-based; settings: PC-9, 1 h
[2] = Cmax in ICR mouse at 5 mg/kg, po measured upto 24 hrs by LCMS analysis; assay type: ADME, organism-based; settings: in vivo
Procedure, shortened: (§1)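 Mice were dosed once orally at 5 mg/kg or intravenously at 1 mg/kg, both in solution in 5% DMSO + 95% (20% HP-β-CD). Cmax is the highest observed plasma concentration, AUC the area under the plasma concentration–time curve, and F the bioavailability. CL is reported as elimination rate and t1/2 as elimination half-life.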

[3] = Elimination half life in ICR mouse at 1 mg/kg, iv measured upto 24 hrs by LCMS analysis; assay type: ADME, organism-based; settings: in vivo, read-out: beta t1/2 (converted); procedure, shortened: as §1
[4] = AUC in ICR mouse at 5 mg/kg, po measured upto 24 hrs by LCMS analysis; assay type: ADME, organism-based; settings: in vivo; procedure, shortened: as §1
[5] = Oral bioavailability in ICR mouse at 5 mg/kg measured upto 24 hrs by LCMS analysis; assay type: ADME, organism-based; settings: in vivo; procedure, shortened: as §1
[6] = Clearance in ICR mouse at 1 mg/kg, iv measured upto 24 hrs by LCMS analysis; assay type: ADME, organism-based; settings: in vivo; procedure, shortened: as §1
Cytochrome P450 2C19 = Cytochrome P450 2C19 (Homo sapiens, UniProt P33261); experiment: Inhibition of CYP2C19 in human liver microsomes incubated for 5 mins by LC-MS/MS analysis; assay type: ADME, Microsome
Chain of Cytochrome P450 2C19 (P33261 whole entry): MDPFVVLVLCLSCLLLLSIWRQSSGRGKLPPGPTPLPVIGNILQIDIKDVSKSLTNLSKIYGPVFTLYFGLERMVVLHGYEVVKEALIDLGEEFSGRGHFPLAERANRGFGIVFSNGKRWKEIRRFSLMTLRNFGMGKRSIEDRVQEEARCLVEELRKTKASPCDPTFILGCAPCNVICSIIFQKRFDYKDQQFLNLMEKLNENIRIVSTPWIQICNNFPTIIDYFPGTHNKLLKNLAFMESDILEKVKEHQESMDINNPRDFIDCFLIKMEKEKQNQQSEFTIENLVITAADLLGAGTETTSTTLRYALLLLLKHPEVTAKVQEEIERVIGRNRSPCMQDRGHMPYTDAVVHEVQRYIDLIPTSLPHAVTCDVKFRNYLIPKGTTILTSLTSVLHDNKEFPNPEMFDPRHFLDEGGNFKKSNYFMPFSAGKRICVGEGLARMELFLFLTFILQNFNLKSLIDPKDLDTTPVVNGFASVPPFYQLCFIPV

[7] = Plasma protein binding in human assessed as unbound fraction incubated for 4 hrs by LC-MS/MS analysis; assay type: ADME, cell-free
Cytochrome P450 2C9 = Cytochrome P450 2C9 (Homo sapiens, UniProt P11712); experiment: Inhibition of CYP2C9 in human liver microsomes incubated for 5 mins by LC-MS/MS analysis; assay type: ADME, Microsome
Chain of Cytochrome P450 2C9 (P11712 whole entry): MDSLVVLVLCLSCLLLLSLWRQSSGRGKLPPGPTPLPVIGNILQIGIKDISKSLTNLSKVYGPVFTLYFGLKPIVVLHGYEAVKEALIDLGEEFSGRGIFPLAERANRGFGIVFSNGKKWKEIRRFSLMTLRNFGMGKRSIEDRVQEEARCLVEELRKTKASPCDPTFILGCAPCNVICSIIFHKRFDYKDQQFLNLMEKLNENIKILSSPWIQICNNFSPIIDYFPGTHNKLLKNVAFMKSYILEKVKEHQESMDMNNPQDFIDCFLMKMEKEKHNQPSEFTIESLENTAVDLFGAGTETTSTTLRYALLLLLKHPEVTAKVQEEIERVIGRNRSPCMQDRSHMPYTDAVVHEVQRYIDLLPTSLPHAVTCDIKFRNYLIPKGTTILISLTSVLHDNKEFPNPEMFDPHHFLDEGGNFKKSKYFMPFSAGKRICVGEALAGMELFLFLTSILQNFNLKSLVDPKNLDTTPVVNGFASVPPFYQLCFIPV

[8] = Plasma protein binding in rat assessed as unbound fraction incubated for 4 hrs by LC-MS/MS analysis; assay type: ADME, cell-free
Cytochrome P450 3A4 = Cytochrome P450 3A4 (Homo sapiens, UniProt P08684); experiment: Inhibition of CYP3A4 in human liver microsomes incubated for 5 mins by LC-MS/MS analysis; assay type: ADME, Microsome
Chain of Cytochrome P450 3A4 (P08684 whole entry): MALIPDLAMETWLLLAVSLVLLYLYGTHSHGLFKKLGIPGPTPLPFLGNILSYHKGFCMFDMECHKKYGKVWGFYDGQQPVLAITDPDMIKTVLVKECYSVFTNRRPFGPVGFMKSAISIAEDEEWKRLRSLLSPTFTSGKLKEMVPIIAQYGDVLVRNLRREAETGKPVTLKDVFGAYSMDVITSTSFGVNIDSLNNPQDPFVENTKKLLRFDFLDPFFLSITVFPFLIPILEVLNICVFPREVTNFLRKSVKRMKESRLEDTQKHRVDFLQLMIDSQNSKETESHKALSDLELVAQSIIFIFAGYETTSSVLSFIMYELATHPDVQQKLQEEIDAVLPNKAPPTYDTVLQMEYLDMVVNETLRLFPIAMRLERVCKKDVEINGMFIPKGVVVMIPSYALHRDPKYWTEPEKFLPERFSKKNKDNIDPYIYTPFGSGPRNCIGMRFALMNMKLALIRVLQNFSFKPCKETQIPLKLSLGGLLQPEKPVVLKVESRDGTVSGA

Cytochrome P450 2D6 = Cytochrome P450 2D6 (Homo sapiens, UniProt P10635); experiment: Inhibition of CYP2D6 in human liver microsomes incubated for 5 mins by LC-MS/MS analysis; assay type: ADME, Microsome
Chain of Cytochrome P450 2D6 (P10635 whole entry): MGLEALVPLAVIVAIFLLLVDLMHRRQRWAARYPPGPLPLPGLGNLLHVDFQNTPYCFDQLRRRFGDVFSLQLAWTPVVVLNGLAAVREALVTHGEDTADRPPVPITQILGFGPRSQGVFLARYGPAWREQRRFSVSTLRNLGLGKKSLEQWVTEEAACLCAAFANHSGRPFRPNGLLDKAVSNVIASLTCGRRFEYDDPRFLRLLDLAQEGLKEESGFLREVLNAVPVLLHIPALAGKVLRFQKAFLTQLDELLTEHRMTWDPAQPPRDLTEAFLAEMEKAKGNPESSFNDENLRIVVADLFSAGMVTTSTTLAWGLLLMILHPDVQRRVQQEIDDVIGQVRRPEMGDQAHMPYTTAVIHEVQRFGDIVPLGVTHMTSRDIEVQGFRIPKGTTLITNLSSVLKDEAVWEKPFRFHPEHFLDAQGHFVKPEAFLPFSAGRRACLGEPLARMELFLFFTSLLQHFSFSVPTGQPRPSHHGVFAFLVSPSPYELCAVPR

NCI-H358 [9] = experiment: Antiproliferative activity against human NCI-H358 cells harboring KRAS G12C mutant assessed as inhibition of cell proliferation incubated for 5 days by celltiter-glo 3D assay; assay type: functional, cell-based; settings: NCI-H358, 120 h
[10] = target: Voltage-gated inwardly rectifying potassium channel KCNH2 (Homo sapiens, UniProt Q12809); experiment: Inhibition of hERG transfected in HEK293 cells by whole-cell manual patch clamp assay; assay type: toxicity, cell-based
Chain of Voltage-gated inwardly rectifying potassium channel KCNH2 (Q12809 whole entry): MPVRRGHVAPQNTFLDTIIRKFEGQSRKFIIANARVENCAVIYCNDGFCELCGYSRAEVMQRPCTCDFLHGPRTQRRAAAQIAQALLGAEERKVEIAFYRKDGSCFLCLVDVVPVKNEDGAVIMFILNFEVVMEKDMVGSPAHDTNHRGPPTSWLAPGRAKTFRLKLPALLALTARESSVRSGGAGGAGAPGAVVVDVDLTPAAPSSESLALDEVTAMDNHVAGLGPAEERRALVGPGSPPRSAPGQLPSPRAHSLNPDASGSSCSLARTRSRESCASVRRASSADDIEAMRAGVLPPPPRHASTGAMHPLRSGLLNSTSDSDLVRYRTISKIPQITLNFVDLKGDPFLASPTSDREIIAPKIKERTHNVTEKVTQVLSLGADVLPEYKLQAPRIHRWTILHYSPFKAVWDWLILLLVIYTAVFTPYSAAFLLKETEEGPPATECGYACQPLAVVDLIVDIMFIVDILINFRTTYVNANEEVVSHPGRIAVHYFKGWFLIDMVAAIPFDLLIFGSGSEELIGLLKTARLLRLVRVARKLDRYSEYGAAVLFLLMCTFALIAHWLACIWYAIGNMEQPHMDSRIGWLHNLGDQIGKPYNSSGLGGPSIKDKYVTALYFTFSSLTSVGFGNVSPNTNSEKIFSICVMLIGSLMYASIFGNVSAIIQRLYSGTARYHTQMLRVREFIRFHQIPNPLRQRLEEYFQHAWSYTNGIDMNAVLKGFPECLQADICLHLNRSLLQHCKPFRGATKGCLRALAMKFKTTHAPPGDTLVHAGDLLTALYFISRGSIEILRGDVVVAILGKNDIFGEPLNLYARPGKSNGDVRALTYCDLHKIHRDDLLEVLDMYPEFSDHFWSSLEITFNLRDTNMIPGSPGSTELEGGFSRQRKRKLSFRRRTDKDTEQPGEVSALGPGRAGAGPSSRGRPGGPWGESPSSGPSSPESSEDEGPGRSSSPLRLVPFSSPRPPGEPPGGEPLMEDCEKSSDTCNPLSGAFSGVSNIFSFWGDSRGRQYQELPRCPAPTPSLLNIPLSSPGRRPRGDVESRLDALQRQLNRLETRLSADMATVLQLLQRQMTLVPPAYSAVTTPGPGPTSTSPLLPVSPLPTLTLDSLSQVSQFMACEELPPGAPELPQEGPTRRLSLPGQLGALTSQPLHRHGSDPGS

Cytochrome P450 1A2 = target: T1, Cytochrome P450 1A2 (Homo sapiens, UniProt P05177); experiment: Inhibition of CYP1A2 in human liver microsomes incubated for 5 mins by LC-MS/MS analysis; assay type: ADME, Microsome
T1 sequence (P05177 whole entry): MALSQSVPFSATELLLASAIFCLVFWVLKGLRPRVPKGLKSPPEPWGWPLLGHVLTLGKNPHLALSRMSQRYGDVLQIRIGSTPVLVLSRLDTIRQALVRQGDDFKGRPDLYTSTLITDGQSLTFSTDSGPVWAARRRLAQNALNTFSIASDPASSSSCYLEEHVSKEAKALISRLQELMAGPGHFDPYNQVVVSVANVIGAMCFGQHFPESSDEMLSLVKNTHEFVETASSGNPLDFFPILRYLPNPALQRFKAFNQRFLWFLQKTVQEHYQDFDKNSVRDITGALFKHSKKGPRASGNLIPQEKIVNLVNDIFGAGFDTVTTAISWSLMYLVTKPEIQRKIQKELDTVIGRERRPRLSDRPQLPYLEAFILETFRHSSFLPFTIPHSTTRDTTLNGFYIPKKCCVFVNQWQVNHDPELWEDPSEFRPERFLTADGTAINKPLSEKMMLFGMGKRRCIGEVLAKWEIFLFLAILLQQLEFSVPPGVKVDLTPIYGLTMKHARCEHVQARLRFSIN

NCI-H358 [11] = experiment: Antitumor activity against human NCI-H358 cells harboring KRAS G12C mutant xenografted in BALB/c mouse assessed as tumor growth inhibition at 50 mg/kg, po measured after 28 days; assay type: functional; settings: NCI-H358, 672 h, time 28 day, read-out: TGI
Procedure, shortened: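 Subcutaneous NCI-H358 (KRAS G12C) xenograft mice given the drug orally. Efficacy is expressed as tumour growth inhibition (TGI), shown as mean ± SEM and compared with the vehicle group on day 28 (P < 0.05). Tumour p-ERK and plasma drug levels were measured 2 and 24 h after treatment.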

NCI-H358 [12] = experiment: Antitumor activity against human NCI-H358 cells harboring KRAS G12C mutant xenografted in BALB/c mouse assessed as reduction in ERK phosphorylation at 50 mg/kg, po measured for 2 to 24 hrs; assay type: functional, organism-based; settings: time 2-24 hrs
Procedure, shortened: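 Tumor samples from NCI-H358 xenograft mice were assayed for p-ERK levels at 2 and 24 h after drug treatment. Plasma drug concentrations were measured at the same time points. Data are given as mean ± SEM.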

[13] = Drug concentration in mouse plasma at 50 mg/kg, po measured for 8 hrs; assay type: ADME, organism-based; settings: in vivo
Procedure, shortened: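 Mice received a single 50 mg/kg dose, and the unbound drug concentration in plasma was followed over time.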

[14] = Plasma protein binding in mouse assessed as unbound fraction incubated for 4 hrs by LC-MS/MS analysis; assay type: ADME, cell-free
[15] = Plasma protein binding in dog assessed as unbound fraction incubated for 4 hrs by LC-MS/MS analysis; assay type: ADME, cell-free, Canis lupus familiaris
[16] = Toxicity against BALB/c mouse xenografted with human NCI-H358 cells harboring KRAS G12C mutant assessed as body weight loss at 50 mg/kg, po measured after 28 days; assay type: organism-based; settings: in vivo, 672 h, time 28 day
NCI-H358 [17] = experiment: Antitumor activity against human NCI-H358 cells harboring KRAS G12C mutant xenografted in BALB/c mouse assessed as reduction in ERK phosphorylation at 50 mg/kg, po measured after 28 days; assay type: functional, organism-based; settings: time 28.0 day

Compound: COc1cc2nccc(N[C@H](C)c3cccc(C(F)F)c3F)c2cc1C1CC1
- IC50 (SOS1-KRAS): 23 nM
- IC50 [1]: 1070 nM

Compound: COc1cc2nccc(N[C@H](C)c3cccc(C(F)F)c3F)c2cc1N1CCS(=O)(=O)CC1
- Cmax [2]: 10 ng/mL
- half-life [3]: 105 min
- AUC at 24 h [4]: 29 ng·h/mL
- IC50 (SOS1-KRAS): 8.6 nM
- bioavailability [5]: 5%
- IC50 [1]: 17 nM
- clearance [6]: 127 mL/min/kg

Compound: C[C@@H](Nc1ccnc2cnc(N3CCN(C)C(=O)C3)cc12)c1cccc(C(F)F)c1F
- IC50 (SOS1-KRAS): 6.9 nM
- IC50 [1]: 130 nM

Compound: COc1cc2nccc(N[C@H](C)c3cccc(C(F)F)c3F)c2cc1O[C@H]1CCOC1
- IC50 (SOS1-KRAS): 6.7 nM
- IC50 [1]: 212 nM

Compound: COc1cc2nccc(N[C@H](C)c3cccc(C(F)F)c3F)c2cc1C1CCN(C(C)=O)CC1
- IC50 (SOS1-KRAS): 11 nM
- IC50 [1]: 1030 nM

Compound: COc1cc2nccc(N[C@H](C)c3cccc(C(F)F)c3F)c2cc1O[C@H]1CCN(C(=O)C2CCOCC2)C1
- IC50 (SOS1-KRAS): 13 nM
- IC50 [1]: 73 nM

Compound: C[C@@H](Nc1ccnc2cnc(N3CCS(=O)(=O)CC3)cc12)c1cccc(C(F)F)c1F
- Cmax [2]: 136 ng/mL
- half-life [3]: 70.8 min
- AUC at 24 h [4]: 406 ng·h/mL
- IC50 (SOS1-KRAS): 5.2 nM
- bioavailability [5]: 36%
- IC50 [1]: 56 nM
- clearance [6]: 67 mL/min/kg

Compound: CC(=O)N1CCC(c2cc3c(N[C@H](C)c4cccc(C(F)F)c4F)ccnc3cn2)C1 (some centres undefined)
- IC50 (SOS1-KRAS): 22 nM
- IC50 [1]: 167 nM

Compound: CC(=O)N1CCN(c2cc3c(N[C@H](C)c4cccc(C(F)F)c4F)ccnc3cn2)CC1
- Cmax [2]: 714 ng/mL
- IC50 (Cytochrome P450 2C19): 3.16 µM
- fraction unbound at 4 h [7]: 0.0481
- IC50 (Cytochrome P450 2C9): 5.69 µM
- fraction unbound at 4 h [8]: 0.0529
- IC50 (Cytochrome P450 3A4): > 50 µM
- half-life [3]: 91.8 min
- IC50 (Cytochrome P450 2D6): 11.1 µM
- AUC at 24 h [4]: 1950 ng·h/mL
- IC50 (NCI-H358 [9]): 322 nM
- IC50 [10]: 2450 nM
- IC50 (SOS1-KRAS): 5.8 nM
- IC50 (Cytochrome P450 1A2): 17.5 µM
- inhibition in vivo at 50 mg/kg (NCI-H358 [11]): 76%
- Activity (NCI-H358 [12]): Active
- bioavailability [5]: 81%
- IC50 [1]: 54 nM
- clearance [6]: 35 mL/min/kg
- Drug uptake [13]: Active
- fraction unbound at 4 h [14]: 0.0675
- fraction unbound at 4 h [15]: 0.0545

- IC50 (SOS1-KRAS): 13 nM
Compound: C[C@@H](Nc1ccnc2cnc(N3CCN(S(C)(=O)=O)CC3)cc12)c1cccc(C(F)F)c1F

Compound: COc1cc2nccc(N[C@H](C)c3cccc(C(F)F)c3F)c2cc1O[C@H]1CCN(C)C1
- IC50 (SOS1-KRAS): 15 nM
- IC50 [1]: 295 nM

Compound: COc1cc2nccc(N[C@H](C)c3cccc(C(F)F)c3F)c2cc1OC1CCNCC1
- IC50 (SOS1-KRAS): 13 nM
- IC50 [1]: 1070 nM

Compound: C[C@@H](Nc1ccnc2cnc(N3CCOCC3)cc12)c1cccc(C(F)F)c1F
- IC50 (SOS1-KRAS): 7 nM
- IC50 [1]: 349 nM

Compound: COc1cc2nccc(N[C@H](C)c3cccc(C(F)F)c3F)c2cc1N1CCN(C(C)=O)CC1
- IC50 (SOS1-KRAS): 8.8 nM
- IC50 [1]: 30 nM

Compound: CC(=O)N1CCC(c2cc3c(N[C@H](C)c4cccc(C(F)F)c4F)ccnc3cn2)CC1
- Cmax [2]: 424 ng/mL
- half-life [3]: 52.8 min
- AUC at 24 h [4]: 578 ng·h/mL
- IC50 (SOS1-KRAS): 9.7 nM
- bioavailability [5]: 25%
- IC50 [1]: 77 nM
- clearance [6]: 40 mL/min/kg

Compound: COc1cc2nccc(N[C@H](C)c3cccc(C(F)F)c3F)c2cc1O[C@H]1CCNC1
- IC50 (SOS1-KRAS): 6 nM
- IC50 [1]: 497 nM

Compound: COc1cc2nccc(N[C@H](C)c3cccc(C(F)F)c3F)c2cc1O[C@H]1CCN(C(=O)C2CC2)C1
- IC50 (SOS1-KRAS): 10 nM
- IC50 [1]: 92 nM

Compound: COc1cc2nccc(N[C@H](C)c3cccc(C(F)F)c3F)c2cc1OC
- IC50 (SOS1-KRAS): 11 nM
- IC50 [1]: 548 nM

Compound: COc1cc2nccc(N[C@H](C)c3cccc(C(F)F)c3F)c2cc1O[C@H]1CCN(C(C)=O)C1
- Cmax [2]: 77 ng/mL
- half-life [3]: 27 min
- AUC at 24 h [4]: 152 ng·h/mL
- IC50 (SOS1-KRAS): 3.8 nM
- bioavailability [5]: 19%
- IC50 [1]: 45 nM
- clearance [6]: 107 mL/min/kg

Compound: COc1cc2nc(C)nc(N[C@H](C)c3cc(N)cc(C(F)(F)F)c3)c2cc1O[C@H]1CCOC1
- Activity [16]: Non-Toxic
- IC50 (NCI-H358 [9]): 90 nM
- inhibition in vivo at 50 mg/kg (NCI-H358 [11]): 49%
- IC50 [1]: 299 nM
- Activity (NCI-H358 [17]): Active

Compound: CC(=O)NC1CCN(c2cc3c(N[C@H](C)c4cccc(C(F)F)c4F)ccnc3cn2)CC1
- IC50 (SOS1-KRAS): 12 nM
- IC50 [1]: 490 nM

Compound: C[C@@H](Nc1ccnc2cnc(O[C@H]3CCOC3)cc12)c1cccc(C(F)F)c1F
- IC50 (SOS1-KRAS): 15 nM
- IC50 [1]: 770 nM

Compound: COc1cc2nccc(N[C@H](C)c3cccc(C(F)F)c3F)c2cc1C1CCNCC1
- IC50 (SOS1-KRAS): 14 nM
- IC50 [1]: 798 nM

Compound: C[C@@H](Nc1ccnc2cnc(N3CCC(O)CC3)cc12)c1cccc(C(F)F)c1F
- IC50 (SOS1-KRAS): 8.5 nM
- IC50 [1]: 156 nM
